pIC50: −log10 of the molar value.
Each compound was assayed against T1, Acetylcholinesterase (Rattus norvegicus, UniProt P37136) (assay: Inhibition of AChE in rat cortex after 15 mins by modified Ellman's method).
T1 sequence (P37136 whole entry): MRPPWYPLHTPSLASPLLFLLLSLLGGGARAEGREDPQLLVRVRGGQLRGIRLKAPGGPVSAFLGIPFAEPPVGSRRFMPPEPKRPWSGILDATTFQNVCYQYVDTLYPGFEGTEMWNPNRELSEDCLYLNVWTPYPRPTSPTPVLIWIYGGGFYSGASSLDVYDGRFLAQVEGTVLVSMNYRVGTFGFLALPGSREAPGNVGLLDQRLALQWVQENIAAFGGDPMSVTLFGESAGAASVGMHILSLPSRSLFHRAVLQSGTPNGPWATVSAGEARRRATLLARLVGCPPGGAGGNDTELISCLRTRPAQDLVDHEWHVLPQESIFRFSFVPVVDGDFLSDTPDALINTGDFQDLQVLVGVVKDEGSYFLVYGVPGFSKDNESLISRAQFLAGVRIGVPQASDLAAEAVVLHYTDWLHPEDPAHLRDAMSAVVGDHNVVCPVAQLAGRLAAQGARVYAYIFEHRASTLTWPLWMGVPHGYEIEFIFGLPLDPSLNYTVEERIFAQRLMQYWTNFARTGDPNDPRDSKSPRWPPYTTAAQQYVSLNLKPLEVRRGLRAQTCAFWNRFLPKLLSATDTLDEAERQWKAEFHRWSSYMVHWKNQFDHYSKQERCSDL

Compound | pIC50
COc1cc2c(cc1OC)C(=O)CC(c1ccc(CN3CCCCC3)cc1)O2 (stereo not drawn) | 6.61
COc1cc2oc(-c3ccc(CN4CCCC4)cc3)cc(=O)c2cc1OC | 7.26
COc1cc2occ(-c3ccc(CN4CCCCC4)cc3)c(=O)c2cc1OC | 7.17
CCN(CC)Cc1ccc(-c2cc(=O)c3cc(OC)c(OC)cc3o2)cc1 | 6.19
CCN(CC)Cc1ccc(C2CC(=O)c3cc(OC)c(OC)cc3O2)cc1 (stereo not drawn) | 5.30
COc1cc2c(cc1OC)C(=O)CC(c1ccc(CN3CCCC3)cc1)O2 (stereo not drawn) | 5.91
CCN(C)Cc1ccc(-c2cc(=O)c3cc(OC)c(OC)cc3o2)cc1 | 6.47
COc1cc2c(cc1OC)C(=O)CC(c1cccc(CN3CCCC3)c1)O2 (stereo not drawn) | 5.27
COc1cc(O)c(C(=O)/C=C/c2ccc(CN3CCCC3)cc2)cc1OC | 7.43
COc1cc(O)c(C(=O)/C=C/c2cccc(CN3CCCC3)c2)cc1OC | 7.33
COc1cc2oc(-c3ccc(CN4CCCCC4)cc3)cc(=O)c2cc1OC | 7.47
COc1cc(O)c(C(=O)/C=C/c2ccc(CN3CCCCC3)cc2)cc1OC | 6.91
CCN(CC)Cc1cccc(-c2coc3cc(OC)c(OC)cc3c2=O)c1 | 6.25
CCN(CC)Cc1cccc(/C=C/C(=O)c2cc(OC)c(OC)cc2O)c1 | 5.79
COc1cc2oc(-c3cccc(CN4CCCC4)c3)cc(=O)c2cc1OC | 6.15
COc1cc2occ(-c3cccc(CN4CCCC4)c3)c(=O)c2cc1OC | 7.15
CCN(CC)Cc1cccc(C2CC(=O)c3cc(OC)c(OC)cc3O2)c1 (stereo not drawn) | 3.76
CCN(CC)Cc1ccc(-c2coc3cc(OC)c(OC)cc3c2=O)cc1 | 6.22
COc1cc2occ(-c3ccc(CN4CCCC4)cc3)c(=O)c2cc1OC | 8.40
CCN(C)Cc1ccc(/C=C/C(=O)c2cc(OC)c(OC)cc2O)cc1 | 6.90
CCN(CC)Cc1cccc(-c2cc(=O)c3cc(OC)c(OC)cc3o2)c1 | 5.22
CCN(C)Cc1ccc(C2CC(=O)c3cc(OC)c(OC)cc3O2)cc1 (stereo not drawn) | 5.33
CCN(CC)Cc1ccc(/C=C/C(=O)c2cc(OC)c(OC)cc2O)cc1 | 6.99
CCN(C)Cc1ccc(-c2coc3cc(OC)c(OC)cc3c2=O)cc1 | 6.77

Each compound was assayed against Butyrylcholinesterase (Rattus norvegicus, UniProt Q9JKC1) (assay: Inhibition of BChE in rat serum after 15 mins by modified Ellman's method).
Assay type: cell-free
In short: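 Enzyme source was rat serum. Substrate butyrylthiocholine iodide 0.4 mmol/L in sodium phosphate buffer ([…]). Serum was incubated with the test compound at several concentrations at 37 °C for 15 min. Activity was read spectrophotometrically by a modified Ellman method, with IC50 derived from the concentration series.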

Butyrylcholinesterase, sequence (Q9JKC1 whole entry): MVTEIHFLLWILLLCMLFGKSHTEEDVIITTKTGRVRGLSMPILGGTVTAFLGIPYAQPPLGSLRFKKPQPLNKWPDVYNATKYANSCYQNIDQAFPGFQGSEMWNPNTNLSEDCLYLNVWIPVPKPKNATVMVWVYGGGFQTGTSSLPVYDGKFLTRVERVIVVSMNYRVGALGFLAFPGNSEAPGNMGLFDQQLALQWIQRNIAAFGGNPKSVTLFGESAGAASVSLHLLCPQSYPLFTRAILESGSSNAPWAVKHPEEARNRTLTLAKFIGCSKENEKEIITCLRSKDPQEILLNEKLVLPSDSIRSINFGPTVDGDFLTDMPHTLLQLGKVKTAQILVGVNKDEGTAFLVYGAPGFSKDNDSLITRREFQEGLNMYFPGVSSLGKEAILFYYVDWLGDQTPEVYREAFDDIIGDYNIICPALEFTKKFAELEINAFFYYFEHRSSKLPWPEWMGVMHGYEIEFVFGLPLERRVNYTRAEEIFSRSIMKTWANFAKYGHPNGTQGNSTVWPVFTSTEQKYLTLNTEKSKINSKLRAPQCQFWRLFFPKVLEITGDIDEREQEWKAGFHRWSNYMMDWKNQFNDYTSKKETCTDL

Compound | pIC50
COc1cc2c(cc1OC)C(=O)CC(c1ccc(CN3CCCCC3)cc1)O2 (stereo not drawn) | 4.32
COc1cc2oc(-c3ccc(CN4CCCC4)cc3)cc(=O)c2cc1OC | 4.05
COc1cc2occ(-c3ccc(CN4CCCCC4)cc3)c(=O)c2cc1OC | < 4.00
CCN(CC)Cc1ccc(-c2cc(=O)c3cc(OC)c(OC)cc3o2)cc1 | 4.19
CCN(CC)Cc1ccc(C2CC(=O)c3cc(OC)c(OC)cc3O2)cc1 (stereo not drawn) | < 4.00
COc1cc2c(cc1OC)C(=O)CC(c1ccc(CN3CCCC3)cc1)O2 (stereo not drawn) | 4.17
CCN(C)Cc1ccc(-c2cc(=O)c3cc(OC)c(OC)cc3o2)cc1 | < 4.00
COc1cc2c(cc1OC)C(=O)CC(c1cccc(CN3CCCC3)c1)O2 (stereo not drawn) | < 4.00
COc1cc(O)c(C(=O)/C=C/c2ccc(CN3CCCC3)cc2)cc1OC | < 4.00
COc1cc(O)c(C(=O)/C=C/c2cccc(CN3CCCC3)c2)cc1OC | 4.11
COc1cc2oc(-c3ccc(CN4CCCCC4)cc3)cc(=O)c2cc1OC | 4.12
COc1cc(O)c(C(=O)/C=C/c2ccc(CN3CCCCC3)cc2)cc1OC | < 4.00
CCN(CC)Cc1cccc(-c2coc3cc(OC)c(OC)cc3c2=O)c1 | < 4.00
CCN(CC)Cc1cccc(/C=C/C(=O)c2cc(OC)c(OC)cc2O)c1 | < 4.00
COc1cc2oc(-c3cccc(CN4CCCC4)c3)cc(=O)c2cc1OC | < 4.00
COc1cc2occ(-c3cccc(CN4CCCC4)c3)c(=O)c2cc1OC | < 4.00
CCN(CC)Cc1cccc(C2CC(=O)c3cc(OC)c(OC)cc3O2)c1 (stereo not drawn) | < 4.00
CCN(CC)Cc1ccc(-c2coc3cc(OC)c(OC)cc3c2=O)cc1 | < 4.00
COc1cc2occ(-c3ccc(CN4CCCC4)cc3)c(=O)c2cc1OC | 4.74
CCN(C)Cc1ccc(/C=C/C(=O)c2cc(OC)c(OC)cc2O)cc1 | < 4.00
CCN(CC)Cc1cccc(-c2cc(=O)c3cc(OC)c(OC)cc3o2)c1 | < 4.00
CCN(C)Cc1ccc(C2CC(=O)c3cc(OC)c(OC)cc3O2)cc1 (stereo not drawn) | < 4.00
CCN(CC)Cc1ccc(/C=C/C(=O)c2cc(OC)c(OC)cc2O)cc1 | < 4.00
CCN(C)Cc1ccc(-c2coc3cc(OC)c(OC)cc3c2=O)cc1 | 4.21
